Rows were chosen to be rich in hits. Some 7.4% of all compounds tested hit in one or more screens of this group.
M1 agonist: M1 muscarinic receptor agonism; hit rate 3% among 64,000; B-score at 10 µM; AID 626; CHO-M1 cells, Fluo-4 calcium fluorescence, agonist mode; active compounds read high;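 active = fluorescence rise, raw or as B-score row- and column-corrected plate score, outside the 99.7% band of its plate's samples, either direction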
M1 antagonist: antagonists of rat M1 muscarinic receptor | P08482 | CHO-M1 cells, Fluo-4 calcium, ACh EC80 antagonist mode; active compounds read low | B-score at 10 µM | hit rate 3.4% among 64,000 | AID 628;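 active = calcium fluorescence response, raw or row-and-column corrected B-score, differing from the plate sample mean either way at a set confidence level, mostly lower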
Target sequence (P08482 whole entry, looked up): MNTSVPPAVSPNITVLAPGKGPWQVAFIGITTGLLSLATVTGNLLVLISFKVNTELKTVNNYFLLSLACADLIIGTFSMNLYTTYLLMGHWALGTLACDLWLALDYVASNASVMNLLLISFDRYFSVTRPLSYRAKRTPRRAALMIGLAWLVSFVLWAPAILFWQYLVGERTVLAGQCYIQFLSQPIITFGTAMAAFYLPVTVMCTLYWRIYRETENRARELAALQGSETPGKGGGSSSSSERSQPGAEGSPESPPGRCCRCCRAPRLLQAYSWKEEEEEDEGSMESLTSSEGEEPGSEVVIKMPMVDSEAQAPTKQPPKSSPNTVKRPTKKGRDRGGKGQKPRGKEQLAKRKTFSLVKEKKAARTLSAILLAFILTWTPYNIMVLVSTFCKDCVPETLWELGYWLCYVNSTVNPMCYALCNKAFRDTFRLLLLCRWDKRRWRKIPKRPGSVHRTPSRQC
S1P1 ag-PAM: S1P1 (human) agonism or agonism potentiation; P21453; S1P1 CRE-bla cells, forskolin, beta-lactamase FRET, potentiator mode; S1P1 agonist co-added at EC20, 2 nM; 100% = saturating reference agonist, 0% = basal; activation, % at 9.5 µM; hit rate 0.57% among 56,000; AID 449;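 active = activation above a cutoff set at the mean activation of all tested compounds plus 3 SD, cut at about 54% in these data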;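 note: forskolin at 4 µM as EC80 and the EC20 agonist is SEW2871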
Jurkat viability: cytotoxicity toward Jurkat cells; Jurkat E6.1 viability, ATP luminescence, 48 h; hit rate 1.2% among 56,000; inhibition, % at 4 µM;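 active = inhibition above the mean inhibition of all tested compounds plus 3 SD, cut at about 28% in these data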
JNK3 inh: blocks human JNK3 kinase activity; purified JNK3 kinase activity, HTS; AID 746; P53779; inhibition, % at 8 µM; hit rate 0.61% among 60,000; in the data active = inhibition above about 17%
S1P3 agonist: agonists of human S1P3 receptor. Q99500. S1P3 NFAT-BLA reporter cells, agonism, FRET ratio; relative to 1 µM S1P, basal subtracted. activation, % at 4.5 µM. hit rate 0.1% among 60,000. AID 373;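 active = activation above the screen-wide mean plus 3 SD, cut at about 4.5% in these data, passing the limit was not always enough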
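Measure – % activation relative to 1 µM S1P (100%), per plate · System – stable CHO line with human S1P3, Gα16, NFAT-BLA reporter · Timing – cells plated overnight, compound 4 h 37 °C, substrate 2 h RT · Technique – fluorescent BLA substrate, ex 405 nm, em 460/535 nm ratio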
Numbers stand for hits.

`COC(=O)c1cccc(Cn2nnc3ccccc3c2=O)c1` gave M1 agonist inactive, M1 antagonist inactive, S1P1 ag-PAM inactive, Jurkat viability inactive, JNK3 inh 17.2 and S1P3 agonist inactive.
`CCc1cc2c(=O)n(Cc3ccco3)c(SCc3c(C)noc3C)nc2s1` gave M1 agonist inactive, M1 antagonist inactive, S1P1 ag-PAM inactive, Jurkat viability 88.2, JNK3 inh inactive and S1P3 agonist inactive.
`O=C(NCCN1CCOCC1)c1cc2sccc2n1Cc1ccc(F)cc1` gave M1 agonist inactive, M1 antagonist inactive, S1P1 ag-PAM inactive, Jurkat viability inactive, JNK3 inh inactive and S1P3 agonist inactive.
`CCC(C)Oc1ccccc1C1CC(=O)NC2=C1C(=O)CCC2` (stereo not drawn) gave M1 agonist inactive, M1 antagonist inactive, S1P1 ag-PAM inactive, Jurkat viability 39.5, JNK3 inh inactive and S1P3 agonist inactive.
CSCC[C@H](NC(=O)OC(C)(C)C)c1nnc(SCC(=O)Nc2c(C)cccc2C)o1 was read as M1 agonist inactive, M1 antagonist 2, S1P1 ag-PAM inactive, Jurkat viability inactive, JNK3 inh inactive and S1P3 agonist inactive.
Screening Cn1c(=O)n(CC(=O)N2CCOCC2)c2ccccc21 returned M1 agonist inactive, M1 antagonist inactive, Jurkat viability inactive, JNK3 inh inactive and S1P3 agonist inactive.
`COc1cccc2cc(C(=O)n3ccc(C)n3)c(=O)oc12` gave M1 agonist inactive, M1 antagonist inactive, S1P1 ag-PAM inactive, Jurkat viability inactive, JNK3 inh inactive and S1P3 agonist inactive.
Cc1ccc(CN2CCNC(=O)C2CC(=O)O)cc1 (stereo not drawn) was read as M1 agonist inactive, M1 antagonist inactive, S1P1 ag-PAM inactive, Jurkat viability inactive, JNK3 inh inactive and S1P3 agonist inactive.
For O=C(CSc1nnc(Cc2ccccc2)n1-c1ccc(F)cc1)N1CCOCC1 the results were M1 agonist inactive, M1 antagonist inactive, S1P1 ag-PAM inactive, Jurkat viability inactive, JNK3 inh inactive and S1P3 agonist inactive.
For CCC(C(=O)Nc1nccs1)(C(F)(F)F)C(F)(F)F the results were M1 agonist 7.39, M1 antagonist inactive, S1P1 ag-PAM inactive, JNK3 inh inactive and S1P3 agonist inactive.
`CCCn1c(NC(=O)c2ccccc2)nc2ccccc21` gave M1 agonist inactive, M1 antagonist inactive, S1P1 ag-PAM inactive, Jurkat viability inactive, JNK3 inh inactive and S1P3 agonist inactive.
CCOc1ccc(-c2nc(CSCC(=O)N3CCN(c4cccc(OC)c4)CC3)c(C)o2)cc1 was read as M1 agonist inactive, M1 antagonist inactive, S1P1 ag-PAM 69, Jurkat viability inactive, JNK3 inh inactive and S1P3 agonist inactive.
`COc1ccc2c(c1)c1ncn(Cc3ccco3)c(=O)c1n2C` gave M1 agonist inactive, M1 antagonist inactive, S1P1 ag-PAM inactive, Jurkat viability inactive, JNK3 inh 18.8 and S1P3 agonist inactive.
CCC(=O)Nc1ccc(Cl)c(NC(=O)C(C)C)c1 was read as M1 agonist inactive, M1 antagonist inactive, Jurkat viability inactive, JNK3 inh inactive and S1P3 agonist inactive.
Screening CCC(=O)N1CN(S(=O)(=O)c2ccc(C)cc2)CC1C (stereo not drawn) returned M1 agonist inactive, M1 antagonist inactive, S1P1 ag-PAM inactive, Jurkat viability inactive, JNK3 inh inactive and S1P3 agonist inactive.
Screening CCCn1c(=NC(=O)c2ccc3c(c2)OCO3)c(C#N)cc2c(=O)n3cccc(C)c3nc21 returned M1 agonist inactive, M1 antagonist inactive, S1P1 ag-PAM inactive, Jurkat viability inactive, JNK3 inh inactive and S1P3 agonist inactive.
Cc1onc(-c2ccccc2)c1C(=O)N[C@@H]1C(=O)N2[C@@H]1SC(C)(C)[C@@H]2C(=O)O was read as M1 agonist inactive, M1 antagonist inactive, S1P1 ag-PAM inactive, JNK3 inh inactive and S1P3 agonist inactive.
Screening COc1cccc(C2=CC(c3ccccc3)n3nnnc3N2)c1 (stereo not drawn) returned M1 agonist inactive, M1 antagonist inactive, S1P1 ag-PAM inactive, JNK3 inh inactive and S1P3 agonist inactive.
`CC(C)c1ccc(NC(=O)C2C3C=CC4(CN(CCCN5CCOCC5)C(=O)C24)O3)cc1` (stereo not drawn) gave M1 agonist inactive, M1 antagonist inactive, S1P1 ag-PAM inactive, Jurkat viability inactive, JNK3 inh inactive and S1P3 agonist inactive.
Screening Cc1cc(C)nc(SCCC(=O)N(C)C)n1 returned M1 agonist inactive, M1 antagonist inactive, S1P1 ag-PAM inactive, Jurkat viability inactive, JNK3 inh inactive and S1P3 agonist inactive.
Screening Cc1ccc2c(c1)cc(CN(Cc1ccccc1)C(=O)N(C)C)c1nnnn12 returned M1 agonist inactive, M1 antagonist inactive, S1P1 ag-PAM inactive, Jurkat viability inactive, JNK3 inh inactive and S1P3 agonist inactive.
Screening COc1cccc(/C=N/n2c(SC)nnc2-c2ccccc2)c1O returned M1 agonist 7.18, M1 antagonist inactive, S1P1 ag-PAM inactive, Jurkat viability 68.5, JNK3 inh inactive and S1P3 agonist inactive.
`COCCn1c(C)cc(C(=O)CSc2nnc(-c3cccnc3)n2-c2ccccc2F)c1C` gave M1 agonist inactive, M1 antagonist inactive, S1P1 ag-PAM 98, Jurkat viability inactive, JNK3 inh inactive and S1P3 agonist inactive.
`Cc1nc2ccc3nc(NC(=O)C4COc5ccccc5O4)sc3c2s1` (stereo not drawn) gave M1 agonist inactive, M1 antagonist inactive, S1P1 ag-PAM 66.7, Jurkat viability inactive, JNK3 inh inactive and S1P3 agonist inactive.
COc1cc(C)nc(N2CCCC(C(=O)NC3CCC(C)CC3)C2)n1 (stereo not drawn) was read as M1 agonist inactive, M1 antagonist -15.8, S1P1 ag-PAM inactive, Jurkat viability inactive, JNK3 inh inactive and S1P3 agonist inactive.
`Cc1cc2nc(NC3=NCN(Cc4cccnc4)CN3)nc(C)c2cc1C` gave M1 agonist inactive, M1 antagonist -3.24, S1P1 ag-PAM inactive, Jurkat viability inactive, JNK3 inh inactive and S1P3 agonist inactive.
`CCOC(=O)N1CC=C2C(C#N)=C(N)C(C#N)(C#N)[C@H](c3ccc(OCC)c(OCC)c3)[C@H]2C1` gave M1 agonist inactive, M1 antagonist inactive, S1P1 ag-PAM inactive, Jurkat viability inactive, JNK3 inh inactive and S1P3 agonist inactive.
Screening O=C(c1cc(-c2ccc(O)cc2)on1)N1CCc2ccccc2C1 returned M1 agonist inactive, M1 antagonist inactive, S1P1 ag-PAM inactive, Jurkat viability 44.8, JNK3 inh inactive and S1P3 agonist inactive.
For Cc1ccc2[nH]c3c(c2c1)CCC3=O the results were M1 agonist inactive, M1 antagonist inactive, S1P1 ag-PAM inactive, Jurkat viability inactive, JNK3 inh inactive and S1P3 agonist inactive.
Screening C=CCn1c(Cc2csc(N)n2)nnc1SCc1ccc(C(=O)OC)cc1 returned M1 agonist inactive, M1 antagonist inactive, Jurkat viability inactive, JNK3 inh inactive and S1P3 agonist inactive.
`NCCCCCc1nnc(SCc2ccccc2Cl)o1` gave M1 agonist inactive, M1 antagonist inactive, S1P1 ag-PAM inactive, Jurkat viability inactive, JNK3 inh inactive and S1P3 agonist inactive.
For O=C(CCc1nc2ccccc2[nH]1)Nc1ccccc1 the results were M1 agonist inactive, M1 antagonist inactive, S1P1 ag-PAM inactive, Jurkat viability inactive, JNK3 inh inactive and S1P3 agonist inactive.

Source: PubChem (several laboratories)
